Measured values taken from ChEMBL document CHEMBL3232757, “Structure-activity relationships for withanolides as inducers of the cellular heat-shock response” (J Med Chem, 2014).
pIC50: −log10 of the molar value. Peptide text beside a SMILES is read from it. * marks the point of attachment. Cbz = O=C(OCc1ccccc1)*

Key:
[1] = Cytotoxicity against human NCI-H929 cells after 3 days by Alamar blue assay; assay type: functional, cell-based; conditions: NCI-H929, 72 h
[2] = molecular target: Heat shock 70 kDa protein 6 (Homo sapiens) (UniProt P17066); assay: Induction of […] (unknown origin)-mediated heat shock response expressed in human 293T cells coexpressing GFP assessed as heat shock index after overnight incubation by luciferase reporter gene assay relative to control; assay type: cell-based
Chain of Heat shock 70 kDa protein 6 (Homo sapiens) (P17066 whole entry, the tested form may be a part): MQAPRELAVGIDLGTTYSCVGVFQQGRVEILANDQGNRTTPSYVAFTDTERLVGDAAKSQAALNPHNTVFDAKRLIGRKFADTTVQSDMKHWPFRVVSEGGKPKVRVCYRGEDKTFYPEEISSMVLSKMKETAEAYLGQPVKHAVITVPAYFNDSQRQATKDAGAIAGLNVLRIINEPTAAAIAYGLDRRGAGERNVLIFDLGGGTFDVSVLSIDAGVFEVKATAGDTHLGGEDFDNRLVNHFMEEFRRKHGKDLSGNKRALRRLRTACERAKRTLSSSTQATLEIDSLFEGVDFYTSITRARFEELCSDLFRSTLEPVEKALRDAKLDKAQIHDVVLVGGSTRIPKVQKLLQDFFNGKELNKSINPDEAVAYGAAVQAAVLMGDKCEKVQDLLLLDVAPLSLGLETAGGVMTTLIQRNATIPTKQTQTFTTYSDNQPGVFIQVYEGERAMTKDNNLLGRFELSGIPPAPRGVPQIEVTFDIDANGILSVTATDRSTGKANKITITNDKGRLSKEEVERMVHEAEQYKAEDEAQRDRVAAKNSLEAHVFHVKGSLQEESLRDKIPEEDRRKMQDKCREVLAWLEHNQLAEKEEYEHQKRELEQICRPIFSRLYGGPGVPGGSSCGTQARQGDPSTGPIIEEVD
In short: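 293T cells transduced with a lentiviral EGFP–firefly luciferase fusion under HSP70B′ promoter elements, enriched by heat shock (42 °C, 1 h) plus FACS, then reverse-sorted to remove constitutive expressers. Cells in DMEM/10% FBS were seeded at 20 000/well and given serial dilutions next day, quadruplicate wells, overnight. Read by Steady-Glo luminescence. Index = [Log2(treated/control)]/concentration (μM) at maximal response.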

[3] = Cytotoxicity against human CHP100 cells assessed as inhibition of cell survival after 24 hrs by MTT assay; assay type: functional, cell-based; conditions: CHP100, 24 h
[4] = Cytotoxicity against human CHP100 cells assessed as inhibition of cell survival at 4 uM after 24 hrs by MTT assay relative to control; assay type: functional; conditions: CHP100, 24 h

| SMILES | pIC50 [1] | fold change (FC) [2] | pIC50 [3] | inhibition at 4 µM [4] [%] | Activity [2] |
| --- | --- | --- | --- | --- | --- |
| CC1=C(CO)C(=O)O[C@@H]([C@@H](C)[C@H]2CC[C@H]3[C@@H]4C[C@H](O)[C@]5(O)[C@@H](O)C=CC(=O)[C@]5(C)[C@H]4CC[C@]23C)C1 | < 5.00 | 0 |  |  |  |
| CC(=O)O[C@@H]1C=CC(=O)[C@]2(C)[C@H]3CC[C@]4(C)[C@@H]([C@H](C)[C@H]5CC(C)=C(CO)C(=O)O5)CC[C@H]4[C@@H]3C[C@H]3O[C@]132 | 6.60 | 1.64 | 6.08 | > 80 |  |
| CC(=O)O[C@H]1C=CC(=O)[C@]2(C)[C@H]3CC[C@]4(C)[C@@H]([C@H](C)[C@H]5CC(C)=C(C)C(=O)O5)CC[C@H]4[C@@H]3C[C@H]3O[C@]132 | 6.37 | 1.53 | 6.12 | > 80 |  |
| CC(C)C[C@@H](C=O)NC(=O)[C@H](CC(C)C)NC(=O)[C@H](CC(C)C)NC(=O)OCc1ccccc1 [MG-132] (Cbz-Leu-Leu-Leu-aldehyde) | 6.77 | 0.71 |  |  |  |
| CC1=C(COS(=O)(=O)O)C(=O)O[C@@H]([C@@H](C)[C@H]2CC[C@H]3[C@@H]4C[C@H]5O[C@]56[C@@H](OS(=O)(=O)O)C=CC(=O)[C@]6(C)[C@H]4CC[C@]23C)C1 | < 5.00 | 0 |  |  |  |
| CC(=O)OCC1=C(C)C[C@H]([C@@H](C)[C@H]2CC[C@H]3[C@@H]4C[C@H](OC(C)=O)[C@]5(O)[C@@H](OC(C)=O)C=CC(=O)[C@]5(C)[C@H]4CC[C@]23C)OC1=O | 5.64 | 0.74 |  |  |  |
| CC(=O)OCC1=C(C)C[C@H]([C@@H](C)[C@H]2CC[C@H]3[C@@H]4C[C@H]5O[C@]56C(=O)C=CC(=O)[C@]6(C)[C@H]4CC[C@]23C)OC1=O | 6.34 | 0.92 | 6.41 | > 80 |  |
| CC1=C(CO)C(=O)O[C@@H]([C@@H](C)[C@H]2CC[C@H]3[C@@H]4C[C@H]5O[C@]56C(=O)C=CC(=O)[C@]6(C)[C@H]4CC[C@]23C)C1 | 5.94 | 0.79 |  |  |  |
| CCCCO[C@H]1CC(=O)[C@]2(C)[C@H]3CC[C@]4(C)[C@@H]([C@H](C)[C@H]5CC(C)=C(CO)C(=O)O5)CC[C@H]4[C@@H]3C[C@H]3O[C@]32[C@H]1O | 5.06 | 0 |  |  |  |
| CC1=C(CO)C(=O)OC([C@@H](C)C2CCC3C4C(CC[C@@]32C)[C@@]2(C)C(=O)C=CC[C@]2(O)[C@H]2O[C@@H]42)C1 (some centres undefined) | < 5.00 | 0 |  |  |  |
| CC1=C(C)C(=O)O[C@@H]([C@@H](C)[C@H]2CC[C@H]3[C@@H]4C[C@H]5O[C@]56[C@@H](O)C=CC(=O)[C@]6(C)[C@H]4CC[C@]23C)C1 | 6.06 | 0.52 | 6.19 | > 80 |  |
| CC1=C(CO)C(=O)O[C@@H]([C@@H](C)[C@H]2CC[C@H]3[C@@H]4C[C@H]5O[C@]56[C@@H](O)[C@@H](n5cnc7c(N)ncnc75)CC(=O)[C@]6(C)[C@H]4CC[C@]23C)C1 | 6.21 | 0 |  |  |  |
| CC1=C(CO)C(=O)O[C@@H]([C@@H](C)[C@H]2CC[C@H]3[C@@H]4C[C@H]5O[C@]56[C@@H](O)[C@@H](OS(=O)(=O)O)CC(=O)[C@]6(C)[C@H]4CC[C@]23C)C1 | 5.28 | 0 |  |  |  |
| CC1=C(CO)C(=O)O[C@@H]([C@@H](C)[C@H]2CC[C@H]3[C@@H]4C[C@H]5O[C@]56[C@@H](O)[C@@H](O)CC(=O)[C@]6(C)[C@H]4CC[C@]23C)C1 [VISCOSALACTONE B] | < 5.00 | 0 |  |  |  |
| CC1=C(CO)C(=O)O[C@@H]([C@@H](C)[C@H]2CC[C@H]3[C@@H]4C[C@H]5O[C@]56[C@@H](O)CCC(=O)[C@]6(C)[C@H]4CC[C@]23C)C1 | < 5.00 | 0 |  |  |  |
| CC(=O)OCC1=C(C)C[C@H]([C@@H](C)[C@H]2CC[C@H]3[C@@H]4CC=C5C(OC(C)=O)C=CC(=O)[C@]5(C)[C@H]4CC[C@]23C)OC1=O (single isomer, unassigned) | 5.79 | 0.9 | 6.28 | > 80 |  |
| CC1=C(CO)C(=O)O[C@@H]([C@@H](C)[C@H]2CC[C@H]3[C@@H]4CC=C5[C@@H](O)C=CC(=O)[C@]5(C)[C@H]4CC[C@]23C)C1 | 5.29 | 0 |  |  |  |

| SMILES | pIC50 [1] | fold change (FC) [2] | pIC50 [3] | inhibition at 4 µM [4] [%] | Activity [2] |
| --- | --- | --- | --- | --- | --- |
| CC(=O)OCC1=C(C)C[C@H]([C@@H](C)[C@H]2CC[C@H]3[C@@H]4C[C@H]5O[C@]56[C@@H](O)C=CC(=O)[C@]6(C)[C@H]4CC[C@]23C)OC1=O | 6.60 | 3.81 | 6.64 | > 80 | Dose-dependent effect |
| CC1=C(CO)C(=O)O[C@@H]([C@@H](C)[C@H]2CC[C@H]3[C@@H]4C[C@H]5O[C@]56[C@@H](O)C=CC(=O)[C@]6(C)[C@H]4C[C@@H](O)[C@]23C)C1 | 5.37 | 0 |  |  |  |
| CC(=O)OCC1=C(C)C[C@H]([C@@H](C)[C@H]2CC[C@H]3[C@@H]4C[C@H]5O[C@]56[C@@H](O)[C@@H](OS(=O)(=O)O)CC(=O)[C@]6(C)[C@H]4CC[C@]23C)OC1=O | 5.95 | 0.36 | 6.14 | > 80 |  |
| CC(=O)OCC1=C(C)C[C@H]([C@@H](C)[C@H]2CC[C@H]3[C@@H]4C[C@@H](OC(C)=O)[C@@]5(O)CC=CC(=O)[C@]5(C)[C@H]4CC[C@]23C)OC1=O | < 5.00 | 0 |  |  |  |
| CC(=O)OCC1=C(C)C[C@H]([C@@H](C)[C@H]2CC[C@H]3[C@@H]4C[C@H]5O[C@]56[C@@H](OC(C)=O)C=CC(=O)[C@]6(C)[C@H]4C[C@@H](OC(C)=O)[C@]23C)OC1=O | 6.74 | 3.31 | 6.55 | > 80 | Dose-dependent effect |
| CC(=O)OCC1=C(C)C[C@H]([C@@H](C)[C@H]2CC[C@H]3[C@@H]4C[C@H]5O[C@]56[C@@H](OC(C)=O)[C@@H](OS(=O)(=O)O)CC(=O)[C@]6(C)[C@H]4CC[C@]23C)OC1=O | 5.98 | 0.78 | 6.41 | > 80 |  |
| CC(=O)OCC1=C(C)C[C@H]([C@@H](C)[C@H]2C[C@@H](OC(C)=O)[C@H]3[C@@H]4C[C@H]5O[C@]56[C@@H](OC(C)=O)C=CC(=O)[C@]6(C)[C@H]4CC[C@@]32C)OC1=O | 6.62 | 1.65 | 6.51 | > 80 |  |
| CC1=C(CO)C(=O)O[C@@H]([C@@H](C)[C@H]2CC[C@H]3[C@@H]4C[C@H]5O[C@]56[C@H](O)C=CC(=O)[C@]6(C)[C@H]4CC[C@]23C)C1 | 6.55 | 1.68 | 6.03 | > 80 |  |
| CC1=C(CO)C(=O)O[C@@H]([C@@H](C)[C@H]2C[C@@H](O)[C@H]3[C@@H]4C[C@H]5O[C@]56[C@@H](O)C=CC(=O)[C@]6(C)[C@H]4CC[C@@]32C)C1 | 5.42 | 0 |  |  |  |
| CC1=C(CO)C(=O)O[C@@H]([C@@H](C)[C@H]2CC[C@H]3[C@@H]4CC=C5C[C@@H](O)C[C@H](O)[C@]5(C)[C@H]4CC[C@]23C)C1 | 5.30 | 0 |  |  |  |
| CC1=C(CO)C(=O)O[C@@H]([C@@H](C)[C@H]2CC[C@H]3[C@@H]4C[C@H]5O[C@]56[C@@H](O)[C@@H](N=[N+]=[N-])CC(=O)[C@]6(C)[C@H]4CC[C@]23C)C1 | 5.78 | 0 | 6.09 | > 80 |  |
| CC1=C(CO)C(=O)O[C@@H]([C@@H](C)[C@H]2CC[C@H]3[C@@H]4C[C@H]5O[C@]56[C@@H](O)[C@H](n5ccc(=O)[nH]c5=O)CC(=O)[C@]6(C)[C@H]4CC[C@]23C)C1 | 6.27 | 0.59 | 6.02 | > 80 |  |
| CC1=C(COS(=O)(=O)O)C(=O)O[C@@H]([C@@H](C)[C@H]2CC[C@H]3[C@@H]4C[C@H]5O[C@]56[C@@H](O)C=CC(=O)[C@]6(C)[C@H]4CC[C@]23C)C1 | 5.48 | 0.2 |  |  |  |
| CC(=O)OCC1=C(C)C[C@H]([C@@H](C)[C@H]2CC[C@H]3[C@@H]4[C@@H]5O[C@@H]5[C@@]5(O)CC=CC(=O)[C@]5(C)[C@H]4CC[C@]23C)OC1=O | < 5.00 | 0 |  |  |  |
| CC1=C(C)C(=O)O[C@@H]([C@](C)(O)[C@H]2CC[C@H]3[C@@H]4[C@@H]5O[C@@H]5[C@@]5(O)CC=CC(=O)[C@]5(C)[C@H]4CC[C@]23C)C1 [WITHANOLIDE A] | < 5.00 | 0 |  |  |  |
| CC1=C(CO)C(=O)O[C@@H]([C@@H](C)[C@H]2CC[C@H]3[C@@H]4C[C@@H](O)[C@@]5(O)CC=CC(=O)[C@]5(C)[C@H]4CC[C@]23C)C1 [JABOROSALACTONE D] | < 5.00 | 0 |  |  |  |
